ChEMBL document CHEMBL4376884, “Toward a Rational Design of Polyamine-Based Zinc-Chelating Agents for Cancer Therapies” (J Med Chem, 2020)
pIC50: −log10 of the molar value. Active and inactive are the calls of the source. The calls are words filed in the database; no cut-off is given here.

Experiments:
Jurkat = experiment: Antiproliferative activity against human Jurkat cells assessed as reduction in cell viability at 10 uM incubated for 48 hrs by cell titer-glo assay; format: functional, cell-based
Method in brief: (§1)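 Cells plated and treated 24 h later with 10 µM compound for 48 h; viable cells quantified by CellTiter-Glo ATP luminescence. Expressed as percentage of viable cells relative to untreated; mean ± SD of three independent experiments, each in triplicate.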

JeKo-1 = experiment: Antiproliferative activity against human JeKo1 cells assessed as reduction in cell viability at 10 uM incubated for 48 hrs by cell titer-glo assay; format: functional, cell-based; method in brief: as §1
LN-229 [1] = experiment: Antiproliferative activity against human LN229 cells assessed as reduction in cell viability at 10 uM incubated for 48 hrs by cell titer-glo assay; format: functional, cell-based; method in brief: as §1
U-87 MG = experiment: Antiproliferative activity against human U87MG cells assessed as reduction in cell viability at 10 uM incubated for 48 hrs by cell titer-glo assay; format: functional, cell-based; conditions: U-87MG ATCC; method in brief: as §1
LN-229 [2] = experiment: Metal chelating activity in human LN229 cells assessed as decrease in intracellular concentration of labile zinc ions by measuring reduction in zinquin-Zn2+ complex formation incubated for 12 hrs followed by incubation with fluorophore-zinquin for 30 mins by spectrofluorometric analysis; format: cell-based
Method in brief: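 LN229 cells were treated 12 h, trypsinized, pelleted and checked by Trypan Blue. Then 6x10⁶ cells in 1 mL PBS were loaded with Zinquin 25 μM for 30 min at 37 °C in the dark. Fluorescence was read at ex 370/em 475 nm with a 400–600 nm scan, normalized to cell number, untreated set to 100; four independent experiments.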

[3] = Metal chelating activity assessed as Zn2+-compound complex formation by measuring stability constant for ZnL in 0.15M NaCl at 298.1K by potentiometric titration analysis
Method in brief: (§2)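 Glass-electrode potentiometric titration with an Ag/AgCl reference in saturated KCl. The electrode was calibrated as an [H+] probe against standardized HCl with CO₂-free NaOH, using Gran's method (pKw 13.73(1)). Range was pH 2.0–11.0, with metal and ligand at 1×10⁻³ to 5×10⁻³ M in 1:1 ratio. At least two curves per compound were merged and fitted with HYPERQUAD.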

[4] = Metal chelating activity assessed as Zn2+-compound complex formation by measuring stability constant for ZnL(OH) in 0.15M NaCl at 298.1K by potentiometric titration analysis; method in brief: as §2
[5] = Metal chelating activity assessed as Zn2+-compound complex formation by measuring stability constant for ZnL(OH)2 in 0.15M NaCl at 298.1K by potentiometric titration analysis; method in brief: as §2
[6] = Metal chelating activity assessed as Zn2+-compound complex formation by measuring stability constant for ZnL(OH) using pre-Zn2+-complexed compound (ZnL) in 0.15M NaCl at 298.1K by potentiometric titration analysis; method in brief: as §2
[7] = Metal chelating activity assessed as Zn2+-compound complex formation by measuring stability constant for ZnL(OH)2 using pre-Zn2+-complexed compound (ZnL(OH)) in 0.15M NaCl at 298.1K by potentiometric titration analysis; method in brief: as §2
[8] = Metal chelating activity assessed as Zn2+-compound complex formation at physiological pH 7.4 by quantum mechanical studies
Method in brief: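 Zn2+ complexes modelled by DFT, B3LYP, gas phase. Basis set def2-SV(P), with MDF10 Stuttgart-Dresden effective core potential for Zn and Grimme dispersion correction. Vibrational frequencies and zero-point correction computed for each minimum.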

LN-229 [9] = experiment: Inhibition of colony formation in human LN229 cells at 30 uM incubated for 4 hrs by crystal violet staining based colony counting method; format: functional, cell-based
Method in brief: (§3)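 LN229 and PC3 cells treated for 4 h with compound (10 µM) or with etoposide (30 µM positive control), washed, trypsinized and replated at 3000 cells per 60-mm plate. Colonies grown 7–10 days, fixed and stained with 0.5% crystal violet in 70% ethanol, and counted. Reported as percent of control; four independent experiments, each in duplicate.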

PC-3 = experiment: Inhibition of colony formation in human PC3 cells at 30 uM incubated for 4 hrs by crystal violet staining based colony counting method; format: functional, cell-based; method in brief: as §3
[10] = Metal chelating activity assessed as Zn2+-compound complex formation by measuring stability constant for ZnHL in 0.15M NaCl at 298.1K by potentiometric titration analysis; method in brief: as §2
[11] = Metal chelating activity assessed as Zn2+-compound complex formation by measuring stability constant for ZnH2L in 0.15M NaCl at 298.1K by potentiometric titration analysis
Method in brief: (§4)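 Potentiometric titration at pH 2.0–11.0 with Ag/AgCl reference electrode. Glass electrode calibrated against HCl with CO2-free NaOH by Gran's method (pKw = 13.73). Metal and ligand each at 1×10⁻³ to 5×10⁻³ M, 1:1 molar ratio. At least two titration curves per compound, merged and fitted with HYPERQUAD to give stability constants.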

[12] = Metal chelating activity assessed as Zn2+-compound complex formation by measuring stability constant for ZnH2L using pre-Zn2+-complexed compound (ZnHL) in 0.15M NaCl at 298.1K by potentiometric titration analysis; method in brief: as §4
[13] = Metal chelating activity assessed as Zn2+-compound complex formation by measuring stability constant for ZnHL using pre-Zn2+-complexed compound (ZnL) in 0.15M NaCl at 298.1K by potentiometric titration analysis; method in brief: as §2
DNA [14] = experiment: Induction of DNA damage in human LN229 cells assessed as increase in gammaH2AX phosphorylation at Ser139 residue at 1 uM incubated for 4 hrs by Flow cytometry analysis; format: cell-based
Method in brief: (§5)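 Z-138 and LN229 cells treated 4 h with 10 µM compound or 1 µM doxorubicin. Fixed in 3.7% formaldehyde on ice, permeabilized with 0.2% Triton X, stained with rabbit anti-pS139 H2A.X (1:400) and Alexa 555 secondary, then analysed by flow cytometry. Fold γH2AX fluorescence versus untreated; mean ± SD of three experiments.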

DNA [15] = experiment: Induction of DNA damage in human Z138 cells assessed as increase in gammaH2AX phosphorylation at Ser139 residue at 1 uM incubated for 4 hrs by Flow cytometry analysis; format: cell-based; method in brief: as §5
Fibroblast = experiment: Cytotoxicity against human Fibroblast assessed as reduction in cell viability incubated for 48 hrs by cell titer-glo assay; format: cell-based
Method in brief: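 Dose-response: cells plated, treated 24 h later for 48 h, then ATP measured by CellTiter-Glo luminescence. IC50 given as mean ± SD from three independent experiments, each in triplicate. Fibroblasts came from individuals. Cells were kept in RPMI or DMEM with 10% heat-inactivated FBS and penicillin/streptomycin at 37 °C, 5% CO2.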

[16] = Metal chelating activity assessed as Zn2+-compound complex formation by measuring stability constant for ZnL in 0.15M NaCl and hydroalcoholic solutions (H2O/EtOH 70:30) at 298.1K by potentiometric titration analysis; method in brief: as §2
[17] = Metal chelating activity assessed as Zn2+-compound complex formation by measuring stability constant for ZnL(OH) in 0.15M NaCl and hydroalcoholic solutions (H2O/EtOH 70:30) at 298.1K by potentiometric titration analysis; method in brief: as §2
[18] = Metal chelating activity assessed as Zn2+-compound complex formation by measuring stability constant for ZnL(OH)2 in 0.15M NaCl and hydroalcoholic solutions (H2O/EtOH 70:30) at 298.1K by potentiometric titration analysis; method in brief: as §2
[19] = Metal chelating activity assessed as Zn2+-compound complex formation by measuring stability constant for ZnL(OH) using pre-Zn2+-complexed compound (ZnL) in 0.15M NaCl and hydroalcoholic solutions (H2O/EtOH 70:30) at 298.1K by potentiometric titration analysis; method in brief: as §2
[20] = Metal chelating activity assessed as Zn2+-compound complex formation by measuring stability constant for ZnL(OH)2 using pre-Zn2+-complexed compound (ZnL(OH)) in 0.15M NaCl and hydroalcoholic solutions (H2O/EtOH 70:30) at 298.1K by potentiometric titration analysis; method in brief: as §2
[21] = Metal chelating activity assessed as Zn2+-compound complex formation by measuring stability constant for ZnH2L2 in 0.15M NaCl and hydroalcoholic solutions (H2O/EtOH 70:30) at 298.1K by potentiometric titration analysis; method in brief: as §4

Compound | Activity (Jurkat) | Activity (JeKo-1) | Activity (LN-229 [1]) | Activity (U-87 MG) | Activity (LN-229 [2]) | log K [3] | log K [4] | log K [5] | log K [6] | log K [7] | Activity [8] | other results
c1ccc2cc(CN(CCNCc3ccncc3)CCNCc3ccncc3)ccc2c1 | inactive | inactive | inactive | inactive | inactive | 4.72 | -4.22 | -12.9 | -8.99 | -8.67 | 60.7% | –
COc1cc([C@@H]2c3cc4c(cc3[C@@H](O[C@@H]3O[C@@H]5CO[C@@H](C)O[C@H]5[C@H](O)[C@H]3O)[C@H]3COC(=O)[C@H]23)OCO4)cc(OC)c1O | – | – | – | – | – | – | – | – | – | – | – | inhibition (LN-229 [9]): Active; inhibition (PC-3): Active
O=S(=O)(c1cccc2ccccc12)N(CCNCc1ccccn1)CCNCc1ccccn1 | Active | Active | Active | Active | inactive | 7.53 | -1.48 | -11.8 | -10 | -10.3 | – | –
CN(C)c1cccc2c(S(=O)(=O)N(CCNCc3ccccn3)CCNCc3ccccn3)cccc12 | Active | Active | Active | Active | inactive | 8.38 | -1.17 | -11.5 | -9.55 | -10.4 | Active | log K [10]: 13; log K [11]: 17.5; log K [12]: 4.5; log K [13]: 4.61
O=S(=O)(c1cccc2cccnc12)N(CCNCc1ccccn1)CCNCc1ccccn1 | Active | Active | Active | – | – | – | – | – | – | – | – | –
O=C(NCCN(CCNC(=O)c1ccccn1)Cc1ccc2ccccc2c1)c1ccccn1 | – | – | – | – | inactive | – | – | – | – | – | Active | –
c1cncc(CNCCN(CCNCc2cccnc2)Cc2ccc3ccccc3c2)c1 | inactive | inactive | inactive | inactive | inactive | 6.04 | -2.56 | -12.1 | -8.6 | -9.54 | 63.4% | log K [10]: 14.1
COc1cccc2c1C(=O)c1c(O)c3c(c(O)c1C2=O)C[C@@](O)(C(=O)CO)C[C@@H]3O[C@H]1C[C@H](N)[C@H](O)[C@H](C)O1 | – | – | – | – | – | – | – | – | – | – | – | Activity (DNA [14]): Active; Activity (DNA [15]): Active
c1ccc(CN(CCN(Cc2ccccn2)Cc2ccccn2)Cc2ccccn2)nc1 | – | – | – | – | – | – | – | – | – | – | – | pIC50 (Fibroblast): 5.17
CN(CCNCc1ccncc1)CCNCc1ccncc1 | inactive | inactive | inactive | inactive | inactive | – | – | – | – | – | – | log K [16]: 6.57; log K [17]: -2.6; log K [18]: -12.3; log K [19]: -9.17; log K [20]: -9.68; log K [21]: 24.3
